# Source: PubChem (The Scripps Research Institute Molecular Screening Center)
# Sampled rows, rich in hits. Any-hit rate of the full collection: about 2.6%.
# ABHD4 inh = inhibits mouse alpha/beta hydrolase domain 4 | 0.54% of 370,000 active | Q8VD66 | purified mABHD4, FP-Rh probe fluorescence polarization | AID 720543 | inhibition, % at 8.92 µM;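 active = inhibition exceeding the mean over every tested compound plus 3 SD, cut at about 30% in these data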;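 note: 0% = plate median of compound wells and 100% = S159A mutant with DMSO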
#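 Assay system: mABHD4 protein; medium: HEPES pH 7.0, NaCl, Pluronic buffer; dosing: 8.92 µM, single dose; schedule: 45 min + 60 min at 25 °C; signal: FP readout, ex 525 nm / em 598 nm; read-out: normalized percent inhibition of probe labeling; repeats: single replicate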
# PRMT1 FP inh = inhibitors of human PRMT1; Q99873; recombinant PRMT1, activity-based probe fluorescence polarization; inhibition, % at 2.79 µM; 1.3% of 370,000 active; AID 652257;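 active = inhibition above about 21% made by adding two undisclosed values, limit read from the data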
# Target sequence (Q99873 whole entry, looked up): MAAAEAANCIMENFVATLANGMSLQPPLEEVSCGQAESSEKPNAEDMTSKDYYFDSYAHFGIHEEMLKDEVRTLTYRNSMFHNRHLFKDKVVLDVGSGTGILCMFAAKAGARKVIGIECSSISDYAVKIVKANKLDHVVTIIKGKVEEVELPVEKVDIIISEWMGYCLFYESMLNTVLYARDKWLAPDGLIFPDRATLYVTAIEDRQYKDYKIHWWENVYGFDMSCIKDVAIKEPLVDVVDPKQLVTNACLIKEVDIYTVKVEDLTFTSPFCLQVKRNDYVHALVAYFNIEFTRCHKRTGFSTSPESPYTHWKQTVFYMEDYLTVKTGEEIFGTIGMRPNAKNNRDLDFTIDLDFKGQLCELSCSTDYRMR
# SIAE inh = inhibitors of human sialic acid acetylesterase SIAE; Q9HAT2; SIAE FP-Rh probe binding, fluorescence polarization; inhibition, % at 9.66 µM; 0.69% of 370,000 active; AID 1053197;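 active = inhibition above a cutoff: mean of compounds within the control limits plus 3 SD of those, cut at about 17% in these data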;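 note: 0% = plate median of compound wells and 100% = probe without SIAE protein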
# HTRA1 inh = HTRA1 (human) protease inhibition. Q92743. recombinant HTRA1, FP-rhodamine activity-based probe, fluorescence polarization. inhibition, % at 5.96 µM. 0.5% of 340,000 active. AID 504803; in the data active = inhibition above about 36%;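 note: 0% = enzyme with DMSO and 100% = wells lacking enzyme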
# TCR-CD3 inh = human TCR-CD3 binding inhibition | TAMRA-labeled TCR probe fluorescence, biochemical | inhibition, % at 9.4 µM | 0.37% of 360,000 active | AID 651800; in the data active = inhibition above about 19%;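 note: recombinant mutant TCR 2C K166C tagged with TAMRA read by polarization; 0% = receptor in buffer alone and 100% = receptor with positive control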
# PRMT1 confirm = PRMT1 (human) inhibition, FP confirmation | shares compounds with PRMT1 FP inh | recombinant His-PRMT1, activity-based probe fluorescence polarization | inhibition, % at 2.79 µM | 42% of 3,300 active | AID 687036;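 active = mean inhibition across replicates above the hit cutoff derived for the earlier primary screen, cut at about 22% in these data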
# An asterisk follows results filed as active; . = not tested or not shown.
SMILES,ABHD4 inh,PRMT1 FP inh,SIAE inh,HTRA1 inh,TCR-CD3 inh,PRMT1 confirm
COc1ccc(N2C(=O)CC(Sc3nccc(C)n3)C2=O)cc1 (stereo not given),2,2,2,0,-6,.
COc1ccccc1CNc1nc(NCc2cccs2)nc2ccsc12,12,1,7,.,-1,.
Cc1cc(N2CCC[C@@H]2C)nc2ccccc12,-7,7,12,.,.,.
COc1ccc(NC(=O)Cn2c(=O)oc3cc(S(=O)(=O)N4CCCC4)ccc32)c(OC)c1,1,5,2,-2,-7,.
Cc1ccc2oc(=O)c(/C=C(\O)c3cccs3)nc2c1,25,4,10,0,5,.
CN1CC=C(c2ccc(C(F)(F)F)cc2)N(c2ccccc2)C1=O,0,-3,4,.,.,.
O=C(CN1CC[n+]2c(-c3cccs3)csc21)c1ccc(Br)cc1,9,25*,4,-3,6,42*
Cc1ccccc1NC(=O)c1c(C)[nH]c(=S)c(C#N)c1-c1ccc(Cl)cc1,-6,13,7,.,1,.
Cc1ccc(N2CSC3=C(C#N)C(c4cccs4)CC(=O)N3C2)cc1 (stereo not given),12,52*,-3,-2,1,34*
CCn1cc(CCC(=O)Nc2ccc(Oc3cccnc3)cc2)c2ccccc21,2,2,3,.,-13,.
O=C(NS(=O)(=O)c1cccc(F)c1)[C@H]1O[C@@H](n2ccc(=O)[nH]c2=O)[C@H](O)[C@@H]1O,0,0,8,.,7,.
COC(=O)c1cnn(-c2ccc(F)cc2F)c1/C=N/NC(=S)Nc1ccccc1,-4,6,-1,.,.,.
O=C(c1cscn1)N1CCC(Oc2cccnc2)CC1,2,0,0,.,.,.
C#CCCCN([C@@H](CC(C)C)C(=O)OC)S(=O)(=O)c1ccc(F)cc1Br,-8,-7,-1,.,.,.
COc1ccc2ccccc2c1C(=O)/C=C\c1ccoc1,24,33*,2,-9,-2,7
CCOc1ccc(C(=O)CC(Sc2ccc(C)cc2)C(=O)O)cc1 (stereo not given),7,29*,5,-2,5,54*
CC(=O)N1CCN(c2nc(N)c(C#N)c(CC#N)c2C#N)CC1,-2,29*,0,6,-3,-7
COC(=O)C[C@H]1CC[C@H]2[C@H](COc3ccc(NC(=O)c4cccs4)cc3C(=O)N2C)O1,14,-1,4,.,.,.
Cc1ccc(N)cc1O,27,39*,-1,5,-3,0
CCN1C(c2ccccc2)=C(c2ccccc2)S/C1=C\C=C1/SC(=S)N(C)C1=O,-64,6,-46,-25,-39,.
O=C(O)c1ccc2c(c1)C1C=CCC1C(c1ccncc1)N2 (stereo not given),-1,-5,1,6,-2,.
CCCCOc1ccc(C(=O)n2ccc3ccc(-c4ccc5ccn(Cc6cccc(C(=O)OC)c6)c5c4)cc32)cc1,-14,2,-9,.,.,.
COc1ccc(N2C(=O)CC(Cc3ccc(Br)cc3)C2=O)cc1 (stereo not given),-6,-4,5,-5,6,.
C#CCNC(=O)C[C@H]1C(=O)N(CCCOC)C2=CCCC[C@@]21C(=O)OCC,6,0,-1,.,.,.
CC(C)c1cc(C(=O)N(C2CCCCC2)C2CCCCC2)no1,6,3,-1,.,.,.
SMILES,ABHD4 inh,PRMT1 FP inh,SIAE inh,HTRA1 inh,TCR-CD3 inh,PRMT1 confirm
Cc1ccc(-c2nc3cnccn3c2Nc2ccc3c(c2)OCCO3)o1,1,27*,5,11,-4,2
O=C(O)COCc1nc2ccccc2s1,12,53*,-4,0,11,8
C/C(N)=C(/C#N)C(=O)CSc1nc2ccc(C)cc2[nH]1,6,26*,3,1,4,4
Brc1ccc2nc(-c3ccco3)c(Cc3ccccc3)n2c1,-3,42*,-4,.,0,15
COc1ccccc1NS(=O)(=O)c1cc(NC(=O)C2CCC2)ccc1N1CCCCC1,-12,36*,-15,-10,-5,4
CCc1cc2c(nc1CC)CCCN2S(=O)(=O)c1ccc(C#N)cc1,2,59*,7,.,-1,52*
Cc1nn(-c2ccccc2)c(Cl)c1C1C(C#N)=C(N)Oc2c1c(C)nn2-c1ccccc1 (stereo not given),12,1,-3,5,-4,.
Cc1ccc(C2C(C(=O)c3ccco3)=C(O)C(=O)N2c2nnc(C)s2)cc1 (stereo not given),5,30*,1,5,-4,5
COc1ccc(/C=C2\CCc3c2nc2ccccc2c3C(=O)O)cc1OC,12,79*,9,8,-1,12
CC1Sc2ccc(C(=O)NCc3ccccn3)cc2NC1=O (stereo not given),-11,34*,10,3,-2,8
CCOC(=O)CN1C(=O)S/C(=C\c2ccc(-c3ccc(C(=O)O)c(Cl)c3)o2)C1=O,0,8,1,-1,3,.
COC(=O)c1cc(-c2cccs2)c(=O)n2c1CCC2,4,0,9,.,.,.
O=C(Nc1ccc(F)cc1)NC1CCN(Cc2nnnn2Cc2ccco2)CC1,-8,29*,-1,5,-6,11
CC(=O)OCC1=C(C(=O)O)N2C(=O)[C@@H](NC(=O)Cc3cccs3)[C@H]2SC1,8,11,-1,-5,8,.
Cc1ccc(-c2nn(-c3ccccc3)cc2/C=C/C(=O)O)o1,-2,31*,-1,-9,0,0
O=C1NC(=S)S/C1=C\c1cc(Cl)cc(Cl)c1O,-167,32*,-71,-51,-55,34*
COc1ccc(C2CC(=O)N3CN(c4ccc(C)c(Cl)c4)CSC3=C2C#N)cc1OC (stereo not given),9,41*,-11,-5,-6,25*
COC(=O)C[C@@H]1CC[C@@H]2[C@@H](COc3ccc(NC(=O)Nc4ccccc4)cc3C(=O)N2C)O1,3,0,0,.,.,.
Cc1cc(C)c(C)c(S(=O)(=O)N2C(=S)NC(=O)C2CC(C)C)c1C (stereo not given),-1,2,-7,-3,-5,.
CCOC(=O)/C=C/S(=O)(=O)c1ccc(NC(C)=O)cc1,6,44*,9,0,-8,35*
O=[N+]([O-])c1ccc(N/N=C/c2c[nH]c3ccccc23)cc1,10,15,8,31,-17,.
CCOC(=O)[C@]12CCC=C1N(Cc1ccc(Cl)cc1Cl)C(=O)[C@H](CC(=O)NCc1ccc(C)o1)C2,-10,35*,-5,.,-3,-3
Oc1cc(O)c(CN2CCOCC2)cc1CN1CCOCC1,-1,29*,6,0,3,0
Cc1ccc(CNC(=O)c2c(-c3ccccc3)sc3ccccc23)o1,-28,39*,0,-18,1,1
